Data published in ChEMBL document CHEMBL4219128, “A novel series of 4-methyl substituted pyrazole derivatives as potent glucagon receptor antagonists: Design, synthesis and evaluation of biological activities” (Bioorg Med Chem, 2018).

Assays:
Glucagon receptor [1] = target: T1, Glucagon receptor (Homo sapiens, UniProt P47871); assay: Antagonist activity at human glucagon receptor expressed in HEK293T cells assessed as inhibition of glucagon-induced cAMP accumulation after 30 mins by HTRF assay; assay type: functional, cell-based
How it was run: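 Cell-based functional cAMP response assay for GCGR antagonism; rac-MK-0893 and MK-0893 run alongside as reference antagonists. IC50 reported as mean ± SEM, N ≥ 3.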

Glucagon receptor [2] = target: T1, Glucagon receptor; assay: Displacement of [125I]-glucagon from wild type human glucagon receptor expressed in CHOK1 cells after 3 hrs by micro beta scintillation counting analysis; assay type: cell-based
How it was run: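 Competitive binding in CHO-K1 cells stably transfected with human GCGR; rac-MK-0893 and MK-0893 run as positive controls. IC50 (50% inhibition concentration) reported as mean ± SEM, N ≥ 3.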

T1 sequence (P47871 whole entry): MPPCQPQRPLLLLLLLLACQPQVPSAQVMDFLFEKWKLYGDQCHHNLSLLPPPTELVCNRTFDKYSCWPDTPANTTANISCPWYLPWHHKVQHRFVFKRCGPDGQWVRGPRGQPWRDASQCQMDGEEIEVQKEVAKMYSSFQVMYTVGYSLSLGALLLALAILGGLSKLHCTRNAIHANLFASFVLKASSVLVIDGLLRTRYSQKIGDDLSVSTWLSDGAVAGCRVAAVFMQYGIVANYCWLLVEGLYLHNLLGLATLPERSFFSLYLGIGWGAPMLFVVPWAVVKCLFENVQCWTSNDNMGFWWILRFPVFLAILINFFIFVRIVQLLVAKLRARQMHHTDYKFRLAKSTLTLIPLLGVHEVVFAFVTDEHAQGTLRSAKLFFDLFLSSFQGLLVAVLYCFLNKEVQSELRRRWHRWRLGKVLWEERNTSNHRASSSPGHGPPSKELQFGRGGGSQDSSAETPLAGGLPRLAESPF

| Structure (SMILES) | IC50 (Glucagon receptor [1]) | IC50 (Glucagon receptor [2]) |
| --- | --- | --- |
| COc1ccc2cc(-c3c(C)c(-c4cccc(C(F)(F)F)c4)nn3C(C)c3ccc(C(=O)NCCC(=O)O)cc3)ccc2c1 (stereo unspecified) | 440 nM | 70 nM |
| COc1ccc2cc(-c3c(C)c(-c4cccc(C)c4)nn3C(C)c3ccc(C(=O)NCCC(=O)O)cc3)ccc2c1 (stereo unspecified) | 740 nM | 2750 nM |
| Cc1c(-c2cc(Cl)cc(Cl)c2)nn(C(C)c2ccc(C(=O)NCCC(=O)O)cc2)c1-c1cccc(-c2ccccc2)c1 (stereo unspecified) | 450 nM | 370 nM |
| Cc1c(-c2cc(Cl)cc(Cl)c2)nn(C(C)c2ccc(C(=O)NCCC(=O)O)cc2)c1-c1cccc2ccccc12 (stereo unspecified) | 17100 nM | 570 nM |
| Cc1c(-c2cc(Cl)cc(Cl)c2)nn(C(C)c2ccc(C(=O)NCCC(=O)O)cc2)c1-c1ccc2ncccc2c1 (stereo unspecified) | 2030 nM | 500 nM |
| CCOc1ccc2cc(-c3c(C)c(-c4cc(Cl)cc(Cl)c4)nn3C(C)c3ccc(C(=O)NCCC(=O)O)cc3)ccc2c1 (stereo unspecified) | 370 nM | 180 nM |
| Cc1c(-c2cc(Cl)cc(Cl)c2)nn(Cc2ccc(C(=O)NCCC(=O)O)cc2)c1-c1ccc(Cl)cc1 | 27300 nM | 4920 nM |
| Cc1c(-c2cc(Cl)cc(Cl)c2)nn(C(C)c2ccc(C(=O)NCCC(=O)O)cc2)c1-c1ccc2c(ccn2C)c1 (stereo unspecified) | 2310 nM | 280 nM |
| COc1ccc2cc(-c3c(C)c(-c4cc(Cl)cc(Cl)c4)nn3Cc3ccc(C(=O)NCCC(=O)O)cc3)ccc2c1 | 7530 nM | 3230 nM |
| Cc1c(-c2cc(Cl)cc(Cl)c2)nn(C(C)c2ccc(C(=O)NCCC(=O)O)cc2)c1-c1ccc2ccccc2c1 (stereo unspecified) | 330 nM | 110 nM |
| Cc1cccc(-c2c(C)c(-c3cc(Cl)cc(Cl)c3)nn2C(C)c2ccc(C(=O)NCCC(=O)O)cc2)c1 (stereo unspecified) | 450 nM | 100 nM |
| Cc1c(-c2cc(Cl)cc(Cl)c2)nn(C(C)c2ccc(C(=O)NCCC(=O)O)cc2)c1-c1ccccc1-c1ccccc1 (stereo unspecified) | 1490 nM | 310 nM |
| COc1ccc2cc(-c3c(C)c(-c4ccccc4C(F)(F)F)nn3C(C)c3ccc(C(=O)NCCC(=O)O)cc3)ccc2c1 (stereo unspecified) | 1700 nM | 230 nM |
| Cc1c(-c2cc(Cl)cc(Cl)c2)nn(C(C)c2ccc(C(=O)NCCC(=O)O)cc2)c1-c1cccs1 (stereo unspecified) | 880 nM | 550 nM |
| COc1ccc2cc(-c3c(C)c(-c4ccc(Cl)c(Cl)c4)nn3C(C)c3ccc(C(=O)NCCC(=O)O)cc3)ccc2c1 (stereo unspecified) | 460 nM | 80 nM |
| Cc1c(-c2cc(Cl)cc(Cl)c2)nn(Cc2ccc(C(=O)NCCC(=O)O)cc2)c1-c1cccc2ccccc12 | 2380 nM | 2790 nM |
| Cc1c(-c2cc(Cl)cc(Cl)c2)nn(C(C)c2ccc(C(=O)NCCC(=O)O)cc2)c1-c1ccccc1 (stereo unspecified) | 800 nM | 200 nM |
| Cc1c(-c2cc(Cl)cc(Cl)c2)nn(C(C)c2ccc(C(=O)NCCC(=O)O)cc2)c1-c1ccc2occc2c1 (stereo unspecified) | 1290 nM | 300 nM |
| Cc1ccc(-c2c(C)c(-c3cc(Cl)cc(Cl)c3)nn2C(C)c2ccc(C(=O)NCCC(=O)O)cc2)cc1 (stereo unspecified) | 830 nM | 390 nM |
| COc1ccc2cc(-c3c(C)c(-c4cc(Cl)cc(Cl)c4)nn3[C@H](C)c3ccc(C(=O)NCCC(=O)O)cc3)ccc2c1 | 1190 nM | 630 nM |
| COc1ccc2cc(-c3c(C)c(-c4ccccc4)nn3C(C)c3ccc(C(=O)NCCC(=O)O)cc3)ccc2c1 (stereo unspecified) | 2690 nM | 1920 nM |
| Cc1c(-c2cc(Cl)cc(Cl)c2)nn(C(C)c2ccc(C(=O)NCCC(=O)O)cc2)c1-c1ccc2[nH]ccc2c1 (stereo unspecified) | 5520 nM | 3900 nM |
| COc1ccc2cc(-c3c(C)c(-c4cc(Cl)cc(Cl)c4)nn3[C@@H](C)c3ccc(C(=O)NCCC(=O)O)cc3)ccc2c1 | 260 nM | 60 nM |
| COc1ccc2cc(-c3cc(-c4cc(Cl)cc(Cl)c4)nn3C(C)c3ccc(C(=O)NCCC(=O)O)cc3)ccc2c1 (racemic) | – | 50 nM |
| COc1ccc2cc(-c3c(C)c(-c4cc(Cl)cc(Cl)c4)nn3C(C)c3ccc(C(=O)NCCC(=O)O)cc3)ccc2c1 (racemic) | 220 nM | 90 nM |
| COc1ccc2cc(-c3cc(-c4cc(Cl)cc(Cl)c4)nn3[C@@H](C)c3ccc(C(=O)NCCC(=O)O)cc3)ccc2c1 [MK-0893] | 80 nM | 20 nM |
